Test results taken from ChEMBL document CHEMBL1765004 (2011).
Activity calls are given as the source filed them. The calls are words filed in the database; no cut-off is given here.

Assays:
DU-145 = assay: Anticancer activity against human DU145 cells; type: functional
Method in brief: (§1)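 NCI-DTP 60 cell line screen; GI50 values supplied by NCI-DTP. HCT-116 GI50 for some entries determined instead by a separate group (Henry Ford Hospital). Compounds failing initial single-dose testing at 10 μM (<25% growth inhibition) were not taken to five-dose testing.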

LOX IMVI = assay: Anticancer activity against human LOXIMVI cells; type: functional; method in brief: as §1
U-251 = assay: Anticancer activity against human U251 cells; type: functional; method in brief: as §1
IGROV-1 = assay: Anticancer activity against human IGROV1 cells; type: functional; method in brief: as §1
NCI-H522 = assay: Anticancer activity against human NCI-H522 cells; type: functional; method in brief: as §1
A498 = assay: Anticancer activity against human A498 cells; type: functional; method in brief: as §1
HCT-116 [1] = assay: Anticancer activity against human HCT116 cells; type: functional; method in brief: as §1
MDA-MB-231 = assay: Anticancer activity against human MDA-MB-231 cells; type: functional; method in brief: as §1
HCT-116 [2] = assay: Antimicrofilament activity in human HCT116 cells assessed as loss of microfilament at 0.01 uM by rhodamine-phalloidin staining; type: functional, cell-based
HCT-116 [3] = assay: Antimicrofilament activity in human HCT116 cells assessed as additional loss of microfilament at 1 uM by rhodamine-phalloidin staining; type: functional, cell-based
HCT-116 [4] = assay: Antimicrofilament activity in human HCT116 cells assessed as loss of microfilament network at 0.5 uM by rhodamine-phalloidin staining; type: functional, cell-based
HCT-116 [5] = assay: Antimicrofilament activity in human HCT116 cells assessed as loss of microfilament at 0.05 uM by rhodamine-phalloidin staining; type: functional, cell-based
HCT-116 [6] = assay: Antimicrofilament activity in human HCT116 cells assessed as additional loss of microfilament at 5 uM by rhodamine-phalloidin staining; type: functional, cell-based
HCT-116 [7] = assay: Antimicrofilament activity in human HCT116 cells assessed as loss of microfilament at 0.1 uM by rhodamine-phalloidin staining; type: functional, cell-based
HCT-116 [8] = assay: Antimicrofilament activity in human HCT116 cells assessed as complete loss of microfilament network at GI50 concentration by rhodamine-phalloidin staining; type: functional, cell-based
HCT-116 [9] = assay: Antimicrofilament activity in human HCT116 cells assessed as additional loss of microfilament network at 0.5 uM by rhodamine-phalloidin staining; type: functional, cell-based
HCT-116 [10] = assay: Antimicrofilament activity in human HCT116 cells assessed as total loss of microfilament network at 1 uM by rhodamine-phalloidin staining; type: functional, cell-based
HCT-116 [11] = assay: Antimicrofilament activity in human HCT116 cells assessed as total loss of microfilament network at 0.5 uM by rhodamine-phalloidin staining; type: functional, cell-based
HCT-116 [12] = assay: Antimicrofilament activity in human HCT116 cells assessed as total loss of microfilament network at 5 uM by rhodamine-phalloidin staining; type: functional, cell-based
HCT-116 [13] = assay: Antimicrofilament activity in human HCT116 cells assessed as additional loss of microfilament at 0.1 uM by rhodamine-phalloidin staining; type: functional, cell-based
HCT-116 [14] = assay: Antimicrofilament activity in human HCT116 cells assessed as complete loss of microfilament network at 0.5 uM to 5 uM by rhodamine-phalloidin staining
HCT-116 [15] = assay: Antimicrofilament activity in human HCT116 cells assessed as loss of microfilament at 1 uM by rhodamine-phalloidin staining; type: functional, cell-based
HCT-116 [16] = assay: Antimicrofilament activity in human HCT116 cells assessed as loss of microfilament at 5 uM by rhodamine-phalloidin staining; type: functional, cell-based

SMILES	GI50 (DU-145) [nM]	GI50 (LOX IMVI) [nM]	GI50 (U-251) [nM]	GI50 (IGROV-1) [nM]	GI50 (NCI-H522) [nM]	GI50 (A498) [nM]	GI50 (HCT-116 [1]) [nM]	GI50 (MDA-MB-231) [nM]	Activity (HCT-116 [2])	Activity (HCT-116 [5])	Activity (HCT-116 [7])	also measured
C/C1=C\[C@H](C)C[C@H](C)OC(=O)C[C@H](c2ccc(O)cc2)NC(=O)[C@@H](Cc2c(Br)[nH]c3ccccc23)NC(=O)[C@H](C)NC(=O)[C@@H](C)C1 [JASPLAKINOLIDE M]	250	20	60	30	200	170	130	210	–	–	–	–
COC(=O)C[C@@H](NC(=O)[C@@H](Cc1c(Br)[nH]c2ccccc12)N(C)C(=O)[C@H](C)NC(=O)[C@@H](C)C/C(C)=C/[C@H](C)C[C@H](C)O)c1ccc(O)cc1	–	–	–	–	–	–	270	–	inactive	inactive	inactive	Activity (HCT-116 [3]): Active; Activity (HCT-116 [4]): Active; Activity (HCT-116 [6]): Active
CC[C@@H]1NC(=O)[C@@H](C)C/C(C)=C/[C@H](C)C[C@H](C)OC(=O)C[C@H](c2ccc(O)cc2)NC(=O)[C@@H](Cc2c(Br)[nH]c3ccccc23)N(C)C1=O [JASPLAKINOLIDE D]	20	3	10	8	30	2	20	20	–	–	–	–
C/C1=C\[C@H](C)C[C@H](C)OC(=O)C[C@H](c2ccc(O)cc2)NC(=O)[C@@H](Cc2c[nH]c3ccccc23)N(C)C(=O)[C@H](C)NC(=O)[C@@H](C)C1 [JASPLAKINOLIDE Q]	100	20	30	10	160	80	50	70	–	–	–	–
C=C1C[C@H](C)C(=O)N[C@@H](C)C(=O)N(C)[C@H](Cc2c(Br)[nH]c3ccccc23)C(=O)N[C@@H](c2ccc(O)cc2)CC(=O)O[C@@H](C)C[C@@H](C)C1=O [JASPLAKINOLIDE B]	–	–	–	–	–	–	140	40	inactive	inactive	Active	Activity (HCT-116 [8]): Active; Activity (HCT-116 [9]): Active; Activity (HCT-116 [3]): Active; Activity (HCT-116 [6]): Active
C/C1=C\[C@H](C)C[C@H](C)OC(=O)C[C@H](c2ccc(O)c(O)c2)NC(=O)[C@@H](Cc2c(Br)[nH]c3ccccc23)N(C)C(=O)[C@H](C)NC(=O)[C@@H](C)C1	80	7	40	30	60	10	70	90	inactive	Active	–	Activity (HCT-116 [10]): Active; Activity (HCT-116 [11]): Active; Activity (HCT-116 [12]): Active; Activity (HCT-116 [13]): Active; Activity (HCT-116 [14]): Active
C/C(=C\[C@H](C)C[C@H](C)O)C[C@H](C)C(=O)N[C@@H](C)C(=O)N(C)[C@H](Cc1c(Br)[nH]c2ccccc12)C(N)=O	–	–	–	–	–	–	11100	22300	inactive	inactive	inactive	Activity (HCT-116 [4]): Active; Activity (HCT-116 [15]): inactive; Activity (HCT-116 [16]): inactive
